These results are taken from ChEMBL document CHEMBL1149738, “New cytotoxic scalarane sesterterpenes from the Dictyoceratid sponge Strepsichordaia lendenfeldi” (J Nat Prod, 1992).

≈ marks a conversion by molar mass, not a printed value. Calls of active or inactive are those of the source. No cut-off for these calls is given here. Where only a bound is given, the exact number is not on record here.

Data set [1] deals with Bacillus subtilis. The data set is described as follows: Antimicrobial activity against Bacillus subtilis. It is filed as functional, organism-based.
For data set [2], the system named is P388. Briefly: Cytotoxicity against DBA/2 mouse P388 cells. It is filed as functional, cell-based. To be noted: DBA/2, P388. The method in brief:
(§1)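 Cultured tumour and normal cell lines: P-388 (lymphoid neoplasm, DBA/2 mouse), A-549 (human lung carcinoma), HT-29 (human colon carcinoma) and CV-1 (monkey kidney fibroblast). Potency was expressed as approximate IC50 values in μg/ml.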

Data set [3] concerns A549. Briefly: Cytotoxicity against human A549 cells. It is filed as functional, cell-based. Put shortly: as §1
The subject of data set [4] is HT-29. The data set is described as follows: Cytotoxicity against human HT-29 cells. It is filed as functional, cell-based. The method in brief: as §1
Data set [5] in a line: Cytotoxicity against african green monkey CV1 cells. It counts as cell-based. To be noted: chlorocebus aethiops, cv-1. The method in brief: as §1
Data set [6] concerns Staphylococcus aureus. The data set is described as follows: Antimicrobial activity against Staphylococcus aureus. It is filed as functional, organism-based.

Turning to `CCC(CC(=O)O[C@H]1C[C@@H]2[C@@]3(C)CCC[C@](C)(CC)[C@@H]3CC[C@@]2(C)[C@@H]2CC=C(C(C)=O)[C@H](C=O)[C@@]12C)OC(C)=O` (stereo partly drawn), the result in data set [1] was Active. In addition, the half-maximal inhibitory concentration (IC50) (usually the concentration that gives 50% inhibition) in data set [2] is below 0.12 µg/mL; in data set [3] it was 0.25 µg/mL (≈ 0.449 µM).
For `CCC(=O)O[C@H]1C[C@H]2[C@]3(C)CC[C@H]4[C@@](C)(CC)CCC[C@]4(C)[C@H]3C[C@H](OC(C)=O)[C@]2(C)[C@@H](C=O)[C@@H]1C(C)=O`, in that order: “Active”, 0.67 µg/mL (≈ 1.26 µM) and 0.67 µg/mL (≈ 1.26 µM).
For the compound `CCC(O)CC(=O)O[C@H]1C[C@H]2[C@]3(C)CC[C@H]4[C@@](C)(CC)CCC[C@]4(C)[C@H]3C[C@H](OC(C)=O)[C@]2(C)[C@@H](C=O)[C@@H]1C(C)=O` (stereo partly drawn), the outcome in data set [4] was Active. In data set [5], the outcome was Active. Further, the IC50 in data set [2] and in data set [3] was 0.5 µg/mL (≈ 0.87 µM) in each case.
As to `CCC(=O)OC(CC)CC(=O)O[C@H]1C[C@@H]2[C@@]3(C)CCC[C@](C)(CC)[C@@H]3CC[C@@]2(C)[C@@H]2CC=C(C(C)=O)[C@H](C=O)[C@@]12C` (stereo partly drawn), in data set [1], the result was Active. Further, the IC50 in data set [2] was below 0.12 µg/mL; in data set [3], 0.21 µg/mL (≈ 0.368 µM).
Turning to `CC[C@@]1(C)CCC[C@]2(C)[C@H]3C[C@H](OC(C)=O)[C@]4(C)[C@@H](C=O)[C@H](C(C)=O)[C@@H](O)C[C@H]4[C@]3(C)CC[C@@H]12`, the outcome in data set [4] was Active. Further, the result in data set [5] was Active. Besides, the half-inhibitory concentration (IC50) in data set [2] and in data set [3] was 0.1 µg/mL (≈ 0.211 µM) throughout.
Take `CC[C@@]1(C)CCC[C@]2(C)[C@H]3C[C@H](OC(C)=O)[C@]4(C)[C@@H](C=O)[C@H](C(C)=O)[C@@H](OC(=O)C[C@@H](C)O)C[C@H]4[C@]3(C)CC[C@@H]12`: the outcome in data set [1] and in data set [6] was Active. Also, the concentration for half-maximal inhibition (IC50) was 0.23 µg/mL (≈ 0.41 µM) in data set [2] and 0.66 µg/mL (≈ 1.18 µM) in data set [3].
Take `CC[C@@]1(C)CCC[C@]2(C)[C@H]3C[C@H](OC(C)=O)[C@]4(C)[C@@H](C=O)[C@H](C(C)=O)[C@@H](OC(C)=O)C[C@H]4[C@]3(C)CC[C@@H]12`: the result in data set [1] was Active. In addition, the half-inhibitory concentration (IC50) was 0.91 µg/mL (≈ 1.76 µM) in data set [2] and 0.88 µg/mL (≈ 1.7 µM) in data set [3].
Regarding `CC[C@@]1(C)CCC[C@]2(C)[C@H]3C[C@H](OC(=O)CC(C)OC(C)=O)[C@]4(C)[C@@H](C=O)C(C(C)=O)=CC[C@H]4[C@]3(C)CC[C@@H]12` (stereo partly drawn), in data set [4], the result was Active. For the same compound, the outcome in data set [5] was Active. For the same compound, the IC50 in data set [2] and in data set [3] was 0.2 µg/mL (≈ 0.368 µM) throughout.
